Source: ChEMBL document CHEMBL3244074, “2-Indanpropionic acids: structural leads for prostaglandin F2alpha antagonist development” (J Med Chem, 1979)
Calls of active or inactive are those of the source. The rule behind the calls is not given here.

What was measured:
Assay type in all cases: tissue-based
[1] = molecular target: Prostaglandin F2-alpha receptor (Mus musculus) (UniProt P43117); assay: Antagonist activity at prostaglandin F2-alpha receptor in isolated Albino mouse ileum assessed as inhibition of KCl-induced spasmogenic effect at 3X10'-5 M preincubated for 3 mins followed by KCl challenge relative to control
Procedure, shortened: (§1)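 Ileum sections were taken from female albino mice (20-25 g) killed by cervical dislocation and mounted in 37 °C baths under 200 mg tension, with isotonic contraction recording after a 30-min equilibration. A control contraction to KCl (54 mM bath) was followed by three washes. Compound was left on the tissue for 3 min, then KCl was re-added and the contraction recorded. After 5 min the tissue was washed three times and the control response repeated.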

[2] = molecular target: Prostaglandin F2-alpha receptor (Mus musculus) (UniProt P43117); assay: Antagonist activity at prostaglandin F2-alpha receptor in isolated Albino mouse ileum assessed as inhibition of acetylcholine-induced spasmogenic effect at 10^-4 M preincubated for 3 mins followed by acetylcholine challenge relative to control
Procedure, shortened: (§2)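 Mouse ileum came from female albinos (20-25 g) killed by cervical dislocation and was held under 200 mg tension in 37 °C baths for isotonic recording, with 30-min equilibration. A control acetylcholine contraction was obtained, then three washes. Compound was in contact for 3 min before acetylcholine challenge and contraction recording. After 5 min there were three washes and the control response was redetermined.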

[3] = molecular target: Prostaglandin F2-alpha receptor (Mus musculus) (UniProt P43117); assay: Antagonist activity at prostaglandin F2-alpha receptor in isolated Albino mouse ileum assessed as inhibition of KCl-induced spasmogenic effect at; procedure, shortened: as §1
[4] = molecular target: Prostaglandin F2-alpha receptor (Mus musculus) (UniProt P43117); assay: Antagonist activity at prostaglandin F2-alpha receptor in isolated Albino mouse ileum assessed as inhibition of acetylcholine-induced spasmogenic effect at 10^-3 M preincubated for 3 mins followed by acetylcholine challenge relative to control; procedure, shortened: as §2
[5] = molecular target: Prostaglandin F2-alpha receptor (Mus musculus) (UniProt P43117); assay: Antagonist activity at prostaglandin F2-alpha receptor in isolated Albino mouse ileum assessed as inhibition of acetylcholine-induced spasmogenic effect at; procedure, shortened: as §2
[6] = molecular target: Prostaglandin F2-alpha receptor (Mus musculus) (UniProt P43117); assay: Antagonist activity at prostaglandin F2-alpha receptor in isolated Albino mouse ileum assessed as inhibition of PGF2alpha-induced spasmogenic effect at 10^-3 M preincubated for 3 mins followed by PGF2alpha challenge relative to control
Procedure, shortened: (§3)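 This used female albino mouse ileum (20-25 g animals, killed by cervical dislocation), recorded isotonically under 200 mg tension at 37 °C after 30-min equilibration. A control PGF2α contraction was obtained and the bath washed three times. Compound was applied for 3 min before PGF2α challenge, and the contraction was recorded. Washing three times after 5 min was followed by a repeat PGF2α control response.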

[7] = molecular target: Prostaglandin F2-alpha receptor (Mus musculus) (UniProt P43117); assay: Antagonist activity at prostaglandin F2-alpha receptor in isolated Albino mouse ileum assessed as inhibition of PGF2alpha-induced spasmogenic effect at 5X10'-5 M preincubated for 3 mins followed by PGF2alpha challenge relative to control; procedure, shortened: as §3
[8] = molecular target: Prostaglandin F2-alpha receptor (Mus musculus) (UniProt P43117); assay: Antagonist activity at prostaglandin F2-alpha receptor in isolated Albino mouse ileum assessed as inhibition of PGF2alpha-induced spasmogenic effect at 10^-4 M preincubated for 3 mins followed by PGF2alpha challenge relative to control; procedure, shortened: as §3
[9] = molecular target: Prostaglandin F2-alpha receptor (Mus musculus) (UniProt P43117); assay: Antagonist activity at prostaglandin F2-alpha receptor in isolated Albino mouse ileum assessed as inhibition of KCl-induced spasmogenic effect at 5X10'-5 M preincubated for 3 mins followed by KCl challenge relative to control; procedure, shortened: as §1
[10] = molecular target: Prostaglandin F2-alpha receptor (Mus musculus) (UniProt P43117); assay: Antagonist activity at prostaglandin F2-alpha receptor in isolated Albino mouse ileum assessed as inhibition of KCl-induced spasmogenic effect at 10^-3 M preincubated for 3 mins followed by KCl challenge relative to control; procedure, shortened: as §1
[11] = molecular target: Prostaglandin F2-alpha receptor (Mus musculus) (UniProt P43117); assay: Antagonist activity at prostaglandin F2-alpha receptor in isolated Albino mouse ileum assessed as inhibition of KCl-induced spasmogenic effect preincubated for 3 mins followed by KCl challenge followed by compound washout; procedure, shortened: as §1
[12] = molecular target: Prostaglandin F2-alpha receptor (Mus musculus) (UniProt P43117); assay: Antagonist activity at prostaglandin F2-alpha receptor in isolated Albino mouse ileum assessed as inhibition of KCl-induced spasmogenic effect at 10^-4 M preincubated for 3 mins followed by KCl challenge relative to control; procedure, shortened: as §1
[13] = molecular target: Prostaglandin F2-alpha receptor (Mus musculus) (UniProt P43117); assay: Antagonist activity at prostaglandin F2-alpha receptor in isolated Albino mouse ileum assessed as inhibition of acetylcholine-induced spasmogenic effect at 3X10'-5 M preincubated for 3 mins followed by acetylcholine challenge relative to control; procedure, shortened: as §2
[14] = molecular target: Prostaglandin F2-alpha receptor (Mus musculus) (UniProt P43117); assay: Antagonist activity at prostaglandin F2-alpha receptor in isolated Albino mouse ileum assessed as inhibition of acetylcholine-induced spasmogenic effect preincubated for 3 mins followed by acetylcholine challenge followed by compound washout; procedure, shortened: as §2
[15] = molecular target: Prostaglandin F2-alpha receptor (Mus musculus) (UniProt P43117); assay: Antagonist activity at prostaglandin F2-alpha receptor in isolated Albino mouse ileum assessed as inhibition of PGF2alpha-induced spasmogenic effect at 3X10'-5 M preincubated for 3 mins followed by PGF2alpha challenge relative to control; procedure, shortened: as §3
[16] = molecular target: Prostaglandin F2-alpha receptor (Mus musculus) (UniProt P43117); assay: Antagonist activity at prostaglandin F2-alpha receptor in isolated Albino mouse ileum assessed as inhibition of acetylcholine-induced spasmogenic effect at 5X10'-5 M preincubated for 3 mins followed by acetylcholine challenge relative to control; procedure, shortened: as §2
[17] = molecular target: Prostaglandin F2-alpha receptor (Mus musculus) (UniProt P43117); assay: Antagonist activity at prostaglandin F2-alpha receptor in isolated Albino mouse ileum assessed as inhibition of PGF2alpha-induced spasmogenic effect preincubated for 3 mins followed by PGF2alpha challenge followed by compound washout; procedure, shortened: as §3
[18] = molecular target: Prostaglandin F2-alpha receptor (Mus musculus) (UniProt P43117); assay: Antagonist activity at prostaglandin F2-alpha receptor in isolated Albino mouse ileum assessed as inhibition of PGF2alpha-induced spasmogenic effect at; procedure, shortened: as §3

Chain of Prostaglandin F2-alpha receptor (Mus musculus) (P43117 whole entry): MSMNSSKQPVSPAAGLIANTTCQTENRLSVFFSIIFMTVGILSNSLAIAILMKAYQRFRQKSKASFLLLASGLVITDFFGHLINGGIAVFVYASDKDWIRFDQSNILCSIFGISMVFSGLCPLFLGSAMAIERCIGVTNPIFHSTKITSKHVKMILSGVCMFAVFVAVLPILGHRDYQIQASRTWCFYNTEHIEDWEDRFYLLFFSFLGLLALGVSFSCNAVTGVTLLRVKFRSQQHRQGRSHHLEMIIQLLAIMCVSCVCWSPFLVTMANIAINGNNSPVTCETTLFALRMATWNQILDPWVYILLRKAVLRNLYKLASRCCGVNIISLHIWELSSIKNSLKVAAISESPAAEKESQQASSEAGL

inhibition [1] [%] | inhibition [2] | inhibition [3] | inhibition [4] | inhibition [5] | inhibition [6] | inhibition [7] [%] | inhibition [8] | inhibition [9] [%] | inhibition [10] | inhibition [11] | inhibition [12] | inhibition [13] [%] | inhibition [14] | inhibition [15] [%] | inhibition [16] [%] | inhibition [17] | inhibition [18] | Compound
40 | 70% | Active | Active | Active | Active | 90 | Active | 50 | Active | inactive | 70% | < 20 | inactive | 80 | 35 | inactive | Active | CCCC1(CCC(=O)O)Cc2cc(OCc3ccccc3)c(OCc3ccccc3)cc2C1=O (centres undefined)
 | inactive | inactive | Active | inactive | Active |  | 20% |  | Active | inactive | inactive |  | inactive |  |  | inactive | inactive | CCCC1(CCC(=O)O)Cc2cc3c(cc2C1)OCO3
 | inactive | inactive | Active | inactive | Active |  | 20% |  | Active | inactive | inactive |  | inactive |  |  | inactive | inactive | CCCC1(CCC(=O)O)Cc2cc3c(cc2C1=O)OCO3 (centres undefined)
 | inactive | inactive | Active | inactive | Active |  | 20% |  | Active | inactive | inactive |  | inactive |  |  | inactive | inactive | CCCC1(CCC(=O)O)Cc2ccc(OC)cc2C1=O (centres undefined)
